Results: ChEMBL document CHEMBL3286371, “wALADin benzimidazoles differentially modulate the function of porphobilinogen synthase orthologs” (J Med Chem, 2014)
Active and inactive are the calls of the source. The calls are words filed in the database; no cut-off is given here.

Experiments:
[1] = Stimulation of Toxoplasma gondii recombinant PBGS using 5-ALA as substrate
How it was run: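 T. gondii PBGS, expressed from pET-21b in BL21 E. coli and purified, at 250 nM subunit in 100 mM Tris-HCl pH 8.0 with 1 mM MgCl2, 5 mM DTT and 0.2 mM 5-ALA, 20 min at 36 °C. Porphobilinogen detected with Ehrlich's reagent. Activity normalized to 6.7% DMSO control. EC50 by variable-slope agonist fit.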

[2] = target: Delta-aminolevulinic acid dehydratase (Yersinia enterocolitica W22703) (UniProt F4MUJ9); test: Stimulation of Yersinia enterocolitica recombinant PBGS expressed in Escherichia coli using 5-ALA as substrate relative to control
How it was run: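 Y. enterocolitica PBGS, expressed in E. coli from pET3, at 150 nM subunit in 100 mM BTP-HCl pH 8.0 with 1 mM MgCl2, 5 mM DTT, 100 mM KCl and 0.2 mM 5-ALA, 10 min at 36 °C. Porphobilinogen read with Ehrlich's reagent. Activity normalized to 6.7% DMSO control as 100%. EC50 from variable-slope agonist fit.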

[3] = target: T1, Delta-aminolevulinic acid dehydratase (Homo sapiens, UniProt P13716); test: Inhibition of human PBGS using 5-ALA as substrate
T1 sequence (P13716 whole entry): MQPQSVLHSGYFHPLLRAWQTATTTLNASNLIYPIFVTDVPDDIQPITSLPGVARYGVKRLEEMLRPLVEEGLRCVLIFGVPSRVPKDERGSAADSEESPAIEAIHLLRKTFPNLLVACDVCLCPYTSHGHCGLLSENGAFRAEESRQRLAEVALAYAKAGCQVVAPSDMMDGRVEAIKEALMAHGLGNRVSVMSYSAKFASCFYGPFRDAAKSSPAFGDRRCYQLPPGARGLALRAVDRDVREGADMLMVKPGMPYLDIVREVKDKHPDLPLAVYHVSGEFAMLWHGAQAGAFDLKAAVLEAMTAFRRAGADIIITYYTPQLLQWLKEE

[4] = target: T2, Delta-aminolevulinic acid dehydratase (Escherichia coli (strain K12)) (UniProt P0ACB2); test: Stimulation of Escherichia coli recombinant PBGS using 5-ALA as substrate relative to control
T2 sequence (whole entry): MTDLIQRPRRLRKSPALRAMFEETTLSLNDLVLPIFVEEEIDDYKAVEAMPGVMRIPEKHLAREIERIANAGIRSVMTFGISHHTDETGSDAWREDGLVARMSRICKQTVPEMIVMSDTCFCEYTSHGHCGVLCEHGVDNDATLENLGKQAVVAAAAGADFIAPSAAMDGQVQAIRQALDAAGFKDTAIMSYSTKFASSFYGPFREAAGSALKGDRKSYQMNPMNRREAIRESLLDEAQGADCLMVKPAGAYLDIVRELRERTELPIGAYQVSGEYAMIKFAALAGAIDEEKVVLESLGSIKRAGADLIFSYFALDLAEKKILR
How it was run: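 E. coli PBGS at 200 nM subunit in 100 mM BTP-HCl pH 8.1 with 1 mM MgCl2, 10 μM ZnCl2, 5 mM DTT and 0.2 mM 5-ALA, 10 min at 36 °C. Porphobilinogen detected with Ehrlich's reagent. EC50 by log(agonist) vs response variable-slope fit.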

[5] = target: T3, Delta-aminolevulinic acid dehydratase (Drosophila melanogaster, UniProt Q9VTV9); test: Inhibition of Drosophila melanogaster recombinant PBGS using 5-ALA as substrate
T3 sequence (Q9VTV9 whole entry): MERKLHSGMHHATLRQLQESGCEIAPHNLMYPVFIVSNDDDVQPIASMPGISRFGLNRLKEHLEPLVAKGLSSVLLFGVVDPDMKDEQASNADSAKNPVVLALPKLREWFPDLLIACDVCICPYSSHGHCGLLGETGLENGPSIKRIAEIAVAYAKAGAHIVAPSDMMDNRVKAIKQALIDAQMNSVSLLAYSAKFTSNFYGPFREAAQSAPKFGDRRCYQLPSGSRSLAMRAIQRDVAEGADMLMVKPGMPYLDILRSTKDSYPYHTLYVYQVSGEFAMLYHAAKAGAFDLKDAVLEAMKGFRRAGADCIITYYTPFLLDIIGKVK

[6] = target: Delta-aminolevulinic acid dehydratase (Yersinia enterocolitica W22703, UniProt F4MUJ9); test: Stimulation of Yersinia enterocolitica recombinant PBGS expressed in Escherichia coli using 5-ALA as substrate
Toxoplasma gondii [7] = test: Stimulation of Toxoplasma gondii recombinant PBGS using 5-ALA as substrate relative to control
How it was run: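 Recombinant T. gondii PBGS (hemB in pET-21b, expressed in BL21 E. coli) at 250 nM subunit in 100 mM Tris-HCl pH 8.0, 1 mM MgCl2, 5 mM DTT, with 200 μM 5-ALA, 20 min at 36 °C. Porphobilinogen was read with Ehrlich's reagent, and turnover was kept at or below 30%.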

[8] = target: T4, Delta-aminolevulinic acid dehydratase (Escherichia coli (strain K12), UniProt P0ACB2); test: Stimulation of Escherichia coli recombinant PBGS using 5-ALA as substrate
T4 sequence (P0ACB2 whole entry): T2 sequence (whole entry)
How it was run: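 E. coli PBGS at 200 nM subunit in 100 mM BTP-HCl pH 8.1 with 1 mM MgCl2, 10 μM ZnCl2, 5 mM DTT and 0.2 mM 5-ALA, 10 min at 36 °C. Porphobilinogen detected with Ehrlich's reagent. Activity normalized to control with 6.7% DMSO set at 100%. EC50 by log(agonist) vs response variable-slope fit.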

[9] = target: Delta-aminolevulinic acid dehydratase (Pseudomonas aeruginosa (strain ATCC 15692 / PAO1 / 1C / PRS 101 / LMG12228)) (UniProt Q59643); test: Inhibition of Pseudomonas aeruginosa PAO1 recombinant PBGS using 5-ALA as substrate at […]
[10] = target: T5, Delta-aminolevulinic acid dehydratase (Pseudomonas aeruginosa (strain ATCC 15692 / PAO1 / 1C / PRS 101 / LMG12228), UniProt Q59643); test: Stimulation of Pseudomonas aeruginosa PAO1 recombinant PBGS using 5-ALA as substrate
How it was run: (§1)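 His-tagged PaPBGS at 150 nM subunit in 100 mM Tris-HCl pH 8.0 with 1 mM MgCl2, 100 mM KCl and 0.2 mM 5-ALA, 10 min at 36 °C, with turnover at most 30%. Porphobilinogen read with Ehrlich's reagent. Activity normalized to 6.7% DMSO control as 100%. EC50 from variable-slope agonist fit.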

[11] = target: Delta-aminolevulinic acid dehydratase (Pseudomonas aeruginosa (strain ATCC 15692 / PAO1 / 1C / PRS 101 / LMG12228)) (UniProt Q59643); test: Stimulation of Pseudomonas aeruginosa PAO1 recombinant PBGS using 5-ALA as substrate relative to control; how it was run: as §1
[12] = target: T6, Delta-aminolevulinic acid dehydratase (Wolbachia sp. subsp. Brugia malayi (strain TRS), UniProt Q5GSR3); test: Inhibition of C-terminal His-tagged Wolbachia PBGS using 5-ALA as substrate
T6 sequence (Q5GSR3 whole entry): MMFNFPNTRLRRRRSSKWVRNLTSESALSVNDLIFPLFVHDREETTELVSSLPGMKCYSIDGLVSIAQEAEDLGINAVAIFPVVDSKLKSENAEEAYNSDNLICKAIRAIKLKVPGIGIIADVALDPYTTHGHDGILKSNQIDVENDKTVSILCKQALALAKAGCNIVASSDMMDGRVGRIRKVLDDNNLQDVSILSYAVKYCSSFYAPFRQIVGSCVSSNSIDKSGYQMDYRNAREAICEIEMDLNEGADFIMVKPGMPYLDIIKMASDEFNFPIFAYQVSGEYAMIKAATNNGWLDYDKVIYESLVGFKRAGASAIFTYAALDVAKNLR

[13] = target: T7, Delta-aminolevulinic acid dehydratase, chloroplastic (Pisum sativum, UniProt P30124); test: Inhibition of Pisum sativum PBGS using 5-ALA as substrate; set-up: species or system Lathyrus oleraceus
T7 sequence (P30124 whole entry): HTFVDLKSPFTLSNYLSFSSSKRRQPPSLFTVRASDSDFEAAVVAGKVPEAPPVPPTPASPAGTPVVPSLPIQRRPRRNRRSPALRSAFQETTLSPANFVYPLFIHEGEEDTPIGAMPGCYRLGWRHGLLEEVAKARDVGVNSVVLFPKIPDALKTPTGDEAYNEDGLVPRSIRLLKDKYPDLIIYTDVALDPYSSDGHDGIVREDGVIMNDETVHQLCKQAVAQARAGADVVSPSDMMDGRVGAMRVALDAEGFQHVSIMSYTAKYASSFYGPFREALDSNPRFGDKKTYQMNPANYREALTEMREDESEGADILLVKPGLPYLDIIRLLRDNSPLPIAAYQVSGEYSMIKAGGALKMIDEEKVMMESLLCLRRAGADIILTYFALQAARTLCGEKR
How it was run: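 Pea (P. sativum) PBGS at 300 nM subunit in 100 mM BTP-HCl pH 8.5 with 1 mM MgCl2, 5 mM DTT and 0.2 mM 5-ALA, 15 min at 36 °C. Porphobilinogen detected with Ehrlich's reagent. Activity normalized to 6.7% DMSO control as 100%. IC50 from variable-slope normalized-response fit.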

[14] = Ratio of IC50 for Pisum sativum PBGS to IC50 for C-terminal His-tagged Wolbachia PBGS
[15] = target: T5, Delta-aminolevulinic acid dehydratase; test: Inhibition of Pseudomonas aeruginosa PAO1 recombinant PBGS using 5-ALA as substrate
How it was run: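 Turnover kept at or below 30%. Porphobilinogen measured with Ehrlich's reagent. IC50 by variable-slope fit of activity normalized to DMSO control.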

[16] = target: T2, Delta-aminolevulinic acid dehydratase (Escherichia coli (strain K12)); test: Inhibition of Escherichia coli recombinant PBGS using 5-ALA as substrate at […]
[17] = target: T2, Delta-aminolevulinic acid dehydratase (Escherichia coli (strain K12)); test: Stimulation of Escherichia coli recombinant PBGS using 5-ALA as substrate at […]
[18] = target: Delta-aminolevulinic acid dehydratase (Yersinia enterocolitica W22703) (UniProt F4MUJ9); test: Stimulation of Yersinia enterocolitica recombinant PBGS expressed in Escherichia coli using 5-ALA as substrate at […]
[19] = target: Delta-aminolevulinic acid dehydratase (Pseudomonas aeruginosa (strain ATCC 15692 / PAO1 / 1C / PRS 101 / LMG12228)) (UniProt Q59643); test: Stimulation of Pseudomonas aeruginosa PAO1 recombinant PBGS using 5-ALA as substrate at […]
Toxoplasma gondii [20] = test: Stimulation of Toxoplasma gondii recombinant PBGS using 5-ALA as substrate at […]
[21] = target: Delta-aminolevulinic acid dehydratase (Yersinia enterocolitica W22703) (UniProt F4MUJ9); test: Inhibition of Yersinia enterocolitica recombinant PBGS expressed in Escherichia coli using 5-ALA as substrate at […]
Toxoplasma gondii [22] = test: Inhibition of Toxoplasma gondii recombinant PBGS using 5-ALA as substrate at […]

Sequence of Delta-aminolevulinic acid dehydratase (Yersinia enterocolitica W22703) (F4MUJ9 as listed by the source): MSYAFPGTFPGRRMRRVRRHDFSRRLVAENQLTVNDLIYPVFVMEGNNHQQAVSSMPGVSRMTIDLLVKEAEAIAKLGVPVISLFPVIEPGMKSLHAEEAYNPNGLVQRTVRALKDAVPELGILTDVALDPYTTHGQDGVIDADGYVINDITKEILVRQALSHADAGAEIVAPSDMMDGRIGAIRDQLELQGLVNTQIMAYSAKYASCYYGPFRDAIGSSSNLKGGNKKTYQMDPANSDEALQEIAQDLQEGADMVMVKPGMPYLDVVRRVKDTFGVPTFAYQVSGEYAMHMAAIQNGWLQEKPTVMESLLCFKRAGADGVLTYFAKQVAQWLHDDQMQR
Sequence of Delta-aminolevulinic acid dehydratase (Pseudomonas aeruginosa (strain ATCC 15692 / PAO1 / 1C / PRS 101 / LMG12228)) (Q59643 whole entry): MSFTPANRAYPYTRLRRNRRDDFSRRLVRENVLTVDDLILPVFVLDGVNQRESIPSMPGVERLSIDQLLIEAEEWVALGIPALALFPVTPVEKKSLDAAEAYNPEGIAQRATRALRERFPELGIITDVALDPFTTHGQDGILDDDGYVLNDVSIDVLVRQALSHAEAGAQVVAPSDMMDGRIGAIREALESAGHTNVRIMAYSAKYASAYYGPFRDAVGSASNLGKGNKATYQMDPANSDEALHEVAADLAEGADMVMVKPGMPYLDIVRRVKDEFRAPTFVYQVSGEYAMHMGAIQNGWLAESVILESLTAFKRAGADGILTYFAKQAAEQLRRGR
T5 sequence (Q59643 whole entry): as above
Sequence of Delta-aminolevulinic acid dehydratase (Yersinia enterocolitica W22703, UniProt F4MUJ9) (F4MUJ9 whole entry, one chain of several): as the sequence (F4MUJ9 as listed by the source) above

SMILES: O=C(NCCc1nc2c(C(=O)O)cccc2n1Cc1cccc(C(F)(F)F)c1)c1cccs1
- EC50 [1]: 21 µM
- Smax [2]: 123%
- IC50 [3]: 500 µM
- Smax [4]: 116%
- IC50 [5]: > 1000 µM
- EC50 [6]: 23 µM
- Smax (Toxoplasma gondii [7]): 130%
- EC50 [8]: 19 µM
- inhibition [9]: inactive
- EC50 [10]: 15 µM
- Smax [11]: 136%
- IC50 [12]: 500 µM
- IC50 [13]: > 500 µM

SMILES: O=C(O)c1c2c(nc3ccccc13)CCN(C(=O)c1cccc(C(F)(F)F)c1)C2
- Ratio IC50 [14]: 10
- IC50 [5]: > 1000 µM
- IC50 [15]: 475 µM
- inhibition [16]: inactive
- Smax [17]: 100%
- Smax [18]: 100%
- Smax [19]: 100%
- Smax (Toxoplasma gondii [20]): 100%
- inhibition [9]: inactive
- inhibition [21]: inactive
- inhibition (Toxoplasma gondii [22]): inactive
- IC50 [13]: 88.2 µM
